Molecules are shown by their SMILES. Active and inactive are the calls of the source. The rule behind the calls is not given here. A value given as a limit tells only on which side of the number the result lay.

This is an account of results in ChEMBL document CHEMBL4270659, “Discovery and anti-inflammatory evaluation of benzothiazepinones (BTZs) as novel non-ATP competitive inhibitors of glycogen synthase kinase-3β (GSK-3β)” (Bioorg Med Chem, 2018).

In test [1] the test system is Mus musculus. Nature of the test: In vivo inhibition of GSK-3beta in C57BL/6 mouse lung injury model assessed as upregulation of LPS-induced phosphorylation at Ser9 residue in lung at 80 uM, ip administered 12 hrs prior to LPS challenge and measured after 24 hrs by Western blot analysis relative to control. The format is functional. Summed up: (§1)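 Mice were pretreated ip with compound (80 μM) or PBS, and LPS (10 mg/kg ip) was given 12 h later. Lungs were collected 24 h post-LPS, and p-GSK-3β and SIRT1 were detected by Western blot. Values are means ± SE of 4 independent experiments.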
In general terms: A western blot detects proteins with antibodies after separation by electrophoresis.

The target in test [2] is T1, Glycogen synthase kinase-3 beta (Homo sapiens, UniProt P49841). Description: Inhibition of human recombinant N-terminal His6-tagged human GSK-3beta expressed in Baculovirus infected SF9 cells using prephosphorylated-GS2 polypeptide as substrate after 30 mins by kinase-Glo reagent based luminescence assay. Summed up:
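GSK-3β was incubated with ATP and GS-2 substrate with or without compound. ATP remaining after the kinase reaction was quantified by Kinase-Glo luminescence. IC50 is the mean of triplicate experiments.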
Target sequence in this assay (P49841 whole entry): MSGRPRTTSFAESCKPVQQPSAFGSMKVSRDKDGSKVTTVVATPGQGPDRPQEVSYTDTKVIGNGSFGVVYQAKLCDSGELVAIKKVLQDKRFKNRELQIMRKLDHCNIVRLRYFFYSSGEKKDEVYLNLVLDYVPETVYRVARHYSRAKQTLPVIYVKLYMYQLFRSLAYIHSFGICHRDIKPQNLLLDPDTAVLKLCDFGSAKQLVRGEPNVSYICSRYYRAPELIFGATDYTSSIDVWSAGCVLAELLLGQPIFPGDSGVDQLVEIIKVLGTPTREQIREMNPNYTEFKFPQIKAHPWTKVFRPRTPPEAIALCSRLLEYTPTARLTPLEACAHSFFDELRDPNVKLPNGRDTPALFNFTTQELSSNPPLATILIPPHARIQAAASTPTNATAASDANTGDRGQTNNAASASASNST

Test [3] has as its system Mus musculus. Description: Anti-inflammatory activity in C57BL/6 mouse lung injury model assessed as inhibition of IL-6 mRNA expression level at 80 uM, ip administered 12 hrs prior to LPS challenge and measured after 24 hrs by qRT-PCR analysis. The test is classed as functional. For orientation: Real-time PCR tracks product formation cycle by cycle.
Test [4] concerns the target Proto-oncogene tyrosine-protein kinase receptor Ret (Homo sapiens) (UniProt P07949). Nature of the test: Inhibition of human RET at 100 uM.
In test [5] the test system is Mus musculus. Description: Anti-inflammatory activity in C57BL/6 mouse lung injury model assessed as inhibition of IL-1beta mRNA expression level at 80 uM, ip administered 12 hrs prior to LPS challenge and measured after 24 hrs by qRT-PCR analysis. The test is classed as functional.
Test [6] concerns Mus musculus. Description: Anti-inflammatory activity in C57BL/6 mouse lung injury model assessed reduction in lung tissue damage at 80 uM, ip administered 12 hrs prior to LPS challenge and measured after 24 hrs by Hematoxylin and eosin staining-based light microscopic analysis. The test is classed as functional. Further details: scale not given: the % may be the effect or the level left. Put shortly: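 C57BL/6 mice received compound (80 μM) or PBS ip, followed 12 h later by LPS (10 mg/kg ip). At 24 h after LPS, lungs were fixed, embedded, sectioned and H&E stained. Hemorrhage, edema, interstitial inflammatory cell infiltration, hyaline membrane and atelectasis were each graded 0–4 to give an injury score. Mean ± SEM, n = 5 mice.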

The target of test [7] is Tyrosine-protein kinase ABL1 (Homo sapiens) (UniProt P00519). The conditions noted are these: at 100 µM.
Chain of Tyrosine-protein kinase ABL1 (Homo sapiens) (P00519 whole entry): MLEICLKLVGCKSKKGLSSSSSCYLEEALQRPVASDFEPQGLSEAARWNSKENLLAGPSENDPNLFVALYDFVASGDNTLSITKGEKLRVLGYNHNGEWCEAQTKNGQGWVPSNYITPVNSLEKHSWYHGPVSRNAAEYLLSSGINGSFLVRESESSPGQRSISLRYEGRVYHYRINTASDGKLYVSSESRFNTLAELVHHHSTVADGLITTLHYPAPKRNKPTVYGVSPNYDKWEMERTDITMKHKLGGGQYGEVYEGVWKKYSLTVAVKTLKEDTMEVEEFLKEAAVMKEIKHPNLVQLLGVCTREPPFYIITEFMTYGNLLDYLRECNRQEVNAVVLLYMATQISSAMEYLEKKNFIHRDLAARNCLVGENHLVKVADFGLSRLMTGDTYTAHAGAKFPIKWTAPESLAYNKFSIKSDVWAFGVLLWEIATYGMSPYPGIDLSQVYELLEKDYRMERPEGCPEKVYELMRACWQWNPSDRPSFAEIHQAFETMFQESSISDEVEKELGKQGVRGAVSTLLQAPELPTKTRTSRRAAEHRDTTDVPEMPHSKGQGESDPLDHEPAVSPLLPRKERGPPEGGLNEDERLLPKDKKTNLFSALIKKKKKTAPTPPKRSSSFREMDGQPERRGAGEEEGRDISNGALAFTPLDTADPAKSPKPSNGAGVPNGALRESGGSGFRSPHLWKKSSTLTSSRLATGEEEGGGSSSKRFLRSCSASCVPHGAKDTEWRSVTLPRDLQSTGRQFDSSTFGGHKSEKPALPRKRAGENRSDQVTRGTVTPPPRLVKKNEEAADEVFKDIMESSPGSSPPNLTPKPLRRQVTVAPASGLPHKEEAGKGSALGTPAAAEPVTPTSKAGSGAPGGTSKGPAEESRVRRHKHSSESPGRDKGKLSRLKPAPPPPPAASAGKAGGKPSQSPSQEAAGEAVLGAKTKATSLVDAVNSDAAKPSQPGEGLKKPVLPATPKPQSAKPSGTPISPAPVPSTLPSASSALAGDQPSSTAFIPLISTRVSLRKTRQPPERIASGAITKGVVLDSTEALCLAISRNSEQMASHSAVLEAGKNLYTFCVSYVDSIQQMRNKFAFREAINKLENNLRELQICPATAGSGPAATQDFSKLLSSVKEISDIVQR
Test [8] has as its target Mast/stem cell growth factor receptor Kit (Homo sapiens) (UniProt P10721). Description: Inhibition of human c-KIT at 100 uM. Summed up:
(§2)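 Kinase selectivity panel run at 100 μM inhibitor. Activity is reported as % inhibition, the mean of two independent experiments.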

In test [9] the target is Receptor tyrosine-protein kinase erbB-4 (Homo sapiens) (UniProt Q15303). Nature of the test: Inhibition of human ErbB4 at 100 uM. Put shortly:
as §2

In test [10] the target is Protein kinase C alpha type (Homo sapiens) (UniProt P17252). Description: Inhibition of human PKCalpha at 100 uM. Summed up: as §2
Test [11] concerns the target Vascular endothelial growth factor receptor 1 (Homo sapiens) (UniProt P17948). Nature of the test: Inhibition of human Flt1 at 100 uM. Put shortly:
as §2

Test [12] has as its target Proto-oncogene tyrosine-protein kinase Src (Homo sapiens) (UniProt P12931). As to conditions: at 100 µM.
Test [13] deals with T1, Glycogen synthase kinase-3 beta. Description: Non-ATP competitive inhibition of recombinant N-terminal His6-tagged human GSK-3beta expressed in Baculovirus infected SF9 cells at 15 to 25 uM using prephosphorylated-GS2 polypeptide as substrate after 30 mins by kinase-Glo reagent based luminescence assay. Summed up:
(§3)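 Kinetic analysis used the same Kinase-Glo GSK-3β assay. Inhibitor was tested at fixed concentrations while one substrate (ATP or GS-2) was held constant and the other varied, and the data were plotted as double-reciprocal plots.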
On the technique in general: Kinase-Glo reads ATP consumption through a luciferase reaction.
Target sequence in this assay (P49841 whole entry, looked up): as the sequence (P49841 whole entry) above

Test [14] addresses Casein kinase 2 (Homo sapiens) (UniProt P67870+P68400+P19784+Q8NEV1). Nature of the test: Inhibition of human CK2 at 100 uM. The test is classed as protein assay. Put shortly:
as §2

In test [15] the target is Fibroblast growth factor receptor 1 (Homo sapiens) (UniProt P11362). Nature of the test: Inhibition of human FGFR1 at 100 uM. Summed up:
as §2

Test [16] is filed under the species Homo sapiens. Description: Inhibition of human PKA at 100 uM. Put shortly: as §2
Test [17] deals with Platelet-derived growth factor receptor alpha (Homo sapiens) (UniProt P16234). Description: Inhibition of human PDGFRalpha at 100 uM. Put shortly: as §2
For test [18], the target named is Cyclin-dependent kinase 1 (Homo sapiens) (UniProt P06493). Nature of the test: Inhibition of human CDK1 at 100 uM. Summed up: as §2
For test [19], the system named is Mus musculus. Description: In vivo inhibition of GSK-3beta in C57BL/6 mouse lung injury model assessed as upregulation of SIRT1 expression in lung at 80 uM, ip administered 12 hrs prior to LPS challenge and measured after 24 hrs by Western blot analysis relative to control. The test is classed as functional. Put shortly:
as §1

Test [20] deals with Platelet-derived growth factor receptor beta (Homo sapiens) (UniProt P09619). Description: Inhibition of human PDGFRbeta at 100 uM. Summed up: as §2
Chain of Platelet-derived growth factor receptor beta (Homo sapiens) (P09619 whole entry): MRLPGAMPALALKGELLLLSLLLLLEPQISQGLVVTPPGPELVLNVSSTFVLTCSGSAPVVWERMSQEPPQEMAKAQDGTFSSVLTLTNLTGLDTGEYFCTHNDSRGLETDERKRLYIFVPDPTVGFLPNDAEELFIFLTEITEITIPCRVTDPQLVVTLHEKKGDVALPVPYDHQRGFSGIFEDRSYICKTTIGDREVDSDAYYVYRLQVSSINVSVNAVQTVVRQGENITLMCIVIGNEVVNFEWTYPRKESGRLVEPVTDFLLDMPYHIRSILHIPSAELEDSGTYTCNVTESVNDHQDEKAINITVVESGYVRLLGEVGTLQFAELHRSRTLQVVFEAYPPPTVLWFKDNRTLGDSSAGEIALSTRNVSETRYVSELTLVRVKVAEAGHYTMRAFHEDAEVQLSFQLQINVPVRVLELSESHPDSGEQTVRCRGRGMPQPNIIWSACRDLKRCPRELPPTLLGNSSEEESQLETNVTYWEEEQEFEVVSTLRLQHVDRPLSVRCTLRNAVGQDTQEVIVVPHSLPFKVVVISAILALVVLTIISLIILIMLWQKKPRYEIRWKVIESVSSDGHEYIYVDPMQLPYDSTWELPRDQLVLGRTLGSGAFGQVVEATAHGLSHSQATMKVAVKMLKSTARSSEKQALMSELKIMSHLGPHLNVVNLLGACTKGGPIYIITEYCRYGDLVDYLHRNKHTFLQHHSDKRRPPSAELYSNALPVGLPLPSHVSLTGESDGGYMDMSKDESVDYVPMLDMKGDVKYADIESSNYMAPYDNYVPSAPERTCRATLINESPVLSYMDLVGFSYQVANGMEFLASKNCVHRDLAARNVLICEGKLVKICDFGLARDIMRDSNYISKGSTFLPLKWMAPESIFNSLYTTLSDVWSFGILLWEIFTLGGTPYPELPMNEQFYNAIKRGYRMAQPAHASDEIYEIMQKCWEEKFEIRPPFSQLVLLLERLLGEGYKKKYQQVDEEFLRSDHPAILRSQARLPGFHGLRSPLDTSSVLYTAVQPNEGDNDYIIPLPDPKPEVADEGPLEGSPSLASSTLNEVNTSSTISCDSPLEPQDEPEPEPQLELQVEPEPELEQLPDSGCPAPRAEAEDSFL
Test [21] addresses Vascular endothelial growth factor receptor 2 (Homo sapiens) (UniProt P35968). Description: Inhibition of human KDR at 100 uM. Put shortly:
as §2

In test [22] the target is T1, Glycogen synthase kinase-3 beta. Nature of the test: Non-ATP competitive inhibition of recombinant N-terminal His6-tagged human GSK-3beta expressed in Baculovirus infected SF9 cells at 20 to 30 uM using prephosphorylated-GS2 polypeptide as substrate after 30 mins by kinase-Glo reagent based luminescence assay. Put shortly:
as §3
Target sequence in this assay (P49841 whole entry, looked up): as the sequence (P49841 whole entry) above

Chain of Proto-oncogene tyrosine-protein kinase receptor Ret (Homo sapiens) (P07949 whole entry): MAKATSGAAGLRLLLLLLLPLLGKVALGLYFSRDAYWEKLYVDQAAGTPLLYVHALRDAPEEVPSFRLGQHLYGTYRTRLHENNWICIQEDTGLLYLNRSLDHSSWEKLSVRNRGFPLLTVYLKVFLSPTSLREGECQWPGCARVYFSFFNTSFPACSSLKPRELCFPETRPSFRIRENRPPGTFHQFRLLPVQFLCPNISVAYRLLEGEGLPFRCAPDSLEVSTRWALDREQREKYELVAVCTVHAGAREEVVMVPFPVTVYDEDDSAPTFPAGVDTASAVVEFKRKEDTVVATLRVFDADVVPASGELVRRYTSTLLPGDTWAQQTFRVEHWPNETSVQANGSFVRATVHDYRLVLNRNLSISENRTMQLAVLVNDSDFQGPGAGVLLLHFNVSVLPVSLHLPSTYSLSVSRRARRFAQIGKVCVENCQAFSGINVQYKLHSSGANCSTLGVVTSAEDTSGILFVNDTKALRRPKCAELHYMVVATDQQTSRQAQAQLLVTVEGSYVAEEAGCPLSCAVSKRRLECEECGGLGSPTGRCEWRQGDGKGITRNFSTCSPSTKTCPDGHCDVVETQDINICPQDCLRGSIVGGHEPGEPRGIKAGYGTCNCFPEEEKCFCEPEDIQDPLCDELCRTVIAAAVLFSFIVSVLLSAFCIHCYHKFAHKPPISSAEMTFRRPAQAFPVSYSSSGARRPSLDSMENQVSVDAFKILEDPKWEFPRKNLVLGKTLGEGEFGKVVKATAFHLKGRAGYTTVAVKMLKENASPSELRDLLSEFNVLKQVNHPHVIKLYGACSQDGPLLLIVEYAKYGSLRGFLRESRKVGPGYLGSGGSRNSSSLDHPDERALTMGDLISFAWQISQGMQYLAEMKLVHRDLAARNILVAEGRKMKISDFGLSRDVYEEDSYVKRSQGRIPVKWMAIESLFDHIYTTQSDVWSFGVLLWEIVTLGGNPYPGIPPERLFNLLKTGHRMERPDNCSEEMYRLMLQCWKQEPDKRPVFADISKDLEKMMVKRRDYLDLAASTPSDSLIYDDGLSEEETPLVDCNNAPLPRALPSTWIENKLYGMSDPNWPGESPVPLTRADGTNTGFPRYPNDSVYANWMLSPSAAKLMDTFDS
Chain of Mast/stem cell growth factor receptor Kit (Homo sapiens) (P10721 whole entry): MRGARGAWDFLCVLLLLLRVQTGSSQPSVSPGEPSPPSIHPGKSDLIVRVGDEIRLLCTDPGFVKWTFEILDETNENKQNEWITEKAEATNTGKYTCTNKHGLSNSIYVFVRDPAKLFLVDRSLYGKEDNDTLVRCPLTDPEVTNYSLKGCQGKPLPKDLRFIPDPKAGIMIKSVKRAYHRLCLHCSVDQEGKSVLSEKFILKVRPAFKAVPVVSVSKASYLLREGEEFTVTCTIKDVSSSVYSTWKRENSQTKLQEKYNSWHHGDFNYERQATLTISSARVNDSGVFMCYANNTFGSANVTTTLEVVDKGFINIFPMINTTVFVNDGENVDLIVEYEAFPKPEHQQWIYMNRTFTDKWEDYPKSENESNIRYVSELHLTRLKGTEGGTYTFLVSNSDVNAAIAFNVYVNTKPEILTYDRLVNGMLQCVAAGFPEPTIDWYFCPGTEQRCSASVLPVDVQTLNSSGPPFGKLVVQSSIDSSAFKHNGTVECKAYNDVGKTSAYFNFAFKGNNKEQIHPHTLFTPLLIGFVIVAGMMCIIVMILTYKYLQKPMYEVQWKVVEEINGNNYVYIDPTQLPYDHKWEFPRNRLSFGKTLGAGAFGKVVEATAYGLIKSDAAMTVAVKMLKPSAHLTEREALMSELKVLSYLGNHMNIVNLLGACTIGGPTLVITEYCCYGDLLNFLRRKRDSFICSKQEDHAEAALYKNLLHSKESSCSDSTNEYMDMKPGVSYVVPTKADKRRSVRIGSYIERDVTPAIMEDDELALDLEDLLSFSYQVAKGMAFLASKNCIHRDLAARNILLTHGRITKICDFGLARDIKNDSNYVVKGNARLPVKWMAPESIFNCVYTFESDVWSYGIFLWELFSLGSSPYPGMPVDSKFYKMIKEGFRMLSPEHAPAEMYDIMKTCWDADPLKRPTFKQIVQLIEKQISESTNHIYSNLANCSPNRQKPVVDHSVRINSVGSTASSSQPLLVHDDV

As a reminder, the IC50 is the midpoint of a concentration-inhibition curve. One may read the inhibition as the change of the read-out against control, counted positive when it falls. Consider `O=C(NCc1ccccc1)c1ccc(C2CC(=O)N(Cc3ccccc3[N+](=O)[O-])c3ccccc3S2)cc1` (stereo unspecified), for which the “fold change (FC)” value in test [1] worked out at 1.42; in test [19], 1.93. The half-inhibitory concentration (IC50) in test [2] turned out to be 28 µM. Further, the “inhibition (INH)” value in [3] amounted to 38.16%; in test [5], 43.18%. In addition, the inhibition was 68% in test [4]; 0% in test [7]; 28% in [8]; 12.2% in test [9]; 12% in [10]; 6.8% in test [11]. The inhibition in test [12] was 7.2%; in test [14], 20%; in [15], 13.5%; in test [16] it was 0%; in test [17], 7.2%; in test [18], 16%. In addition, the inhibition in [20] was 5.5%. In test [6], this compound showed an Activity of 65%. Moreover, the inhibition entry in test [13] was “Active”.
`O=C(c1ccc(C2CC(=O)N(Cc3ccccc3[N+](=O)[O-])c3ccccc3S2)cc1)N1CCCCC1` (stereo unspecified): the IC50 in test [2] was found to be 49 µM.
As to `O=C1CC(c2ccc(C(=O)NCc3cccc(Cl)c3)cc2)Sc2ccccc2N1` (stereo unspecified), the 50% inhibitory concentration (IC50) in test [2] worked out at 25 µM. Further, the figures for the “inhibition (INH)” value in [3] and in test [5] were 24.35% and 28.84%, respectively. Also, the inhibition in test [4] amounted to 18.5%; in [21], 8.7%; in test [7], 46.6%; in test [10], 2%; in [11], 8.9%; in test [12], 0%. The inhibition in [14] is -6%; in test [15], 5.4%; in test [16], -7%; in test [18], 22%; in [20] it was 41.2%. This compound came in with an Activity in test [6] of 49%. Moreover, the inhibition result in [22] is “Active”. Moreover, in test [19], the “fold change (FC)” value is recorded as 1.34.
Regarding `CCN(CC)CCNC(=O)c1c(C)[nH]c(/C=C2\C(=O)Nc3ccc(F)cc32)c1C`, in test [8], the inhibition amounted to 49.4%.
Take `CC(C)(C)NC(=O)c1ccc(C2CC(=O)N(Cc3ccccc3[N+](=O)[O-])c3ccccc3S2)cc1` (stereo unspecified): in [2], the IC50 stood at 48 µM.
Still for that read-out and setting: in the case of `O=C(NCc1cccc(Cl)c1)c1ccc(C2CC(=O)N(Cc3ccccc3[N+](=O)[O-])c3ccccc3S2)cc1` (stereo unspecified) it was 35 µM; in that of `O=C1CC(c2ccc(-c3ccccc3)cc2)Sc2ccccc2N1Cc1ccccc1[N+](=O)[O-]` (stereo unspecified), 51 µM.
For the compound `CS(=O)(=O)c1cccc(N2C(=O)CC(c3ccc(C(=O)NCc4cccc(Cl)c4)cc3)Sc3ccccc32)c1` (stereo unspecified), in [2], the IC50 is 18 µM.
`COC(=O)c1ccc(C2CC(=O)N(Cc3ccccc3[N+](=O)[O-])c3ccccc3S2)cc1` (stereo unspecified): in test [2], the IC50 was found to be 35 µM.
The same measure, in the same setting: in the case of `O=C(NCc1ccc(Br)cc1)c1ccc(C2CC(=O)N(Cc3ccccc3[N+](=O)[O-])c3ccccc3S2)cc1` (stereo unspecified) it was 25 µM.
With `O=C(NCc1ccc(Cl)cc1)c1ccc(C2CC(=O)N(Cc3ccccc3[N+](=O)[O-])c3ccccc3S2)cc1` (stereo unspecified), in test [2], the IC50 worked out at 33 µM.
As for `O=C(NCc1cccc(F)c1)c1ccc(C2CC(=O)N(Cc3ccccc3[N+](=O)[O-])c3ccccc3S2)cc1` (stereo unspecified), in test [2], the IC50 came out at 19 µM.
With `O=C(NCc1ccccn1)c1ccc(C2CC(=O)N(Cc3ccccc3[N+](=O)[O-])c3ccccc3S2)cc1` (stereo unspecified), the IC50 in test [2] came out at 75 µM.
With `O=C(Nc1ccccn1)c1ccc(C2CC(=O)N(Cc3ccccc3[N+](=O)[O-])c3ccccc3S2)cc1` (stereo unspecified), in test [2], the IC50 was 35 µM.
Same read-out and setting: in the case of `O=C(NCc1ccccc1F)c1ccc(C2CC(=O)N(Cc3ccccc3[N+](=O)[O-])c3ccccc3S2)cc1` (stereo unspecified) it was 20 µM.
As for `O=C(NCCc1ccccc1)c1ccc(C2CC(=O)N(Cc3ccccc3[N+](=O)[O-])c3ccccc3S2)cc1` (stereo unspecified), the half-maximal inhibitory concentration (IC50) in [2] was determined as 21 µM.
`CS(=O)(=O)Nc1ccccc1CN1C(=O)CC(c2ccc(C(=O)NCc3cccc(Cl)c3)cc2)Sc2ccccc21` (stereo unspecified): in test [2], the IC50 worked out at 17 µM.
Turning to `COc1ccc(CNC(=O)c2ccc(C3CC(=O)N(Cc4ccccc4[N+](=O)[O-])c4ccccc4S3)cc2)cc1` (stereo unspecified), the IC50 in test [2] came to 27 µM.
Turning to `Cc1ccc(C2CC(=O)N(Cc3ccccc3[N+](=O)[O-])c3ccccc3S2)cc1` (stereo unspecified), in [2], the 50% inhibitory concentration (IC50) was 20 µM.
As to `N#Cc1ccc(C2CC(=O)N(Cc3ccccc3[N+](=O)[O-])c3ccccc3S2)cc1` (stereo unspecified), in [2], the IC50 worked out at 45 µM.
For `O=C(NC1CC1)c1ccc(C2CC(=O)N(Cc3ccccc3[N+](=O)[O-])c3ccccc3S2)cc1` (stereo unspecified), the half-maximal inhibitory concentration (IC50) in test [2] is more than 100 µM.
For the compound `COC(=O)c1cccc(C2CC(=O)N(Cc3ccccc3[N+](=O)[O-])c3ccccc3S2)c1` (stereo unspecified), the half-inhibitory concentration (IC50) in test [2] turned out to be 66 µM.
As for `CN1CCN(C(=O)c2ccc(C3CC(=O)N(Cc4ccccc4[N+](=O)[O-])c4ccccc4S3)cc2)CC1` (stereo unspecified), the half-maximal inhibitory concentration (IC50) in test [2] was more than 100 µM.
For the compound `Cc1ccc(CNC(=O)c2ccc(C3CC(=O)N(Cc4ccccc4[N+](=O)[O-])c4ccccc4S3)cc2)cc1` (stereo unspecified), the IC50 in [2] worked out at 18 µM.
On to `CCCCNC(=O)c1ccc(C2CC(=O)N(Cc3ccccc3[N+](=O)[O-])c3ccccc3S2)cc1` (stereo unspecified), for which the IC50 in test [2] was found to be 22 µM.
`CCN(CC)C(=O)c1ccc(C2CC(=O)N(Cc3ccccc3[N+](=O)[O-])c3ccccc3S2)cc1` (stereo unspecified): the IC50 in test [2] is 90 µM.
Turning to `O=C(NCc1ccco1)c1ccc(C2CC(=O)N(Cc3ccccc3[N+](=O)[O-])c3ccccc3S2)cc1` (stereo unspecified), the IC50 in test [2] is 27 µM.
As for `NC(=O)c1ccccc1CN1C(=O)CC(c2ccc(C(=O)NCc3ccccc3)cc2)Sc2ccccc21` (stereo unspecified), in test [2], the concentration for half-maximal inhibition (IC50) worked out at 100 µM.
For the compound `O=C(NC1CCCCC1)c1ccc(C2CC(=O)N(Cc3ccccc3[N+](=O)[O-])c3ccccc3S2)cc1` (stereo unspecified), the concentration for half-maximal inhibition (IC50) in test [2] was found to be 32 µM.
On to `O=C(NCc1ccc(F)cc1)c1ccc(C2CC(=O)N(Cc3ccccc3[N+](=O)[O-])c3ccccc3S2)cc1` (stereo unspecified), for which the IC50 in [2] came to 18 µM.
Regarding `COC(=O)c1ccccc1C1CC(=O)N(Cc2ccccc2[N+](=O)[O-])c2ccccc2S1` (stereo unspecified), the half-maximal inhibitory concentration (IC50) in test [2] turned out to be 80 µM.
